High-throughput results (PubChem)
KCNK3 inh: human KCNK3 channel inhibition, primary screen. 0.84% of 340,000 active. AID 602410. O14649. CHO-KCNK3 thallium flux, FluxOR fluorescence; hits give low values. B-score at 10 µM;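 active = B-score under library mean minus 4 SD, starting fluorescence ratio at most library mean plus 5 SD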;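 also: more negative B-score means stronger inhibition of thallium flux through KCNK3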
KCNQ1 inh: blocks the human KCNQ1 potassium channel; P51787; CHO-K1 KCNQ1, FluxOR thallium flux fluorescence; hits give high values; 1.3% of 310,000 active; B-score at 10 µM; AID 2642;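 active = compounds whose thallium flux B-score, printed positive for inhibition, exceeds three library SD while starting fluorescence stays within three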;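 also: channel opened by potassium depolarization with thallium stimulus after 20 min compound exposure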
KCNK9 block: inhibitors of human KCNK9 two-pore domain potassium channel; Q9NPC2; HEK293 KCNK9, FluxOR thallium flux fluorescence; hits give low values; B-score at 10 µM; 1.2% of 310,000 active; AID 488922;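 active = ratio B-score over 3 SD below the library mean, with starting fluorescence within 5 SD of its mean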;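 also: negative B-score means less thallium flux so channel inhibition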
hERG protect: hERG (human) protection from proarrhythmic block; Q12809; CHO-hERG, FluxOR thallium flux, dofetilide IC70 present; activation (rescue from dofetilide block), less the hit threshold, % at 10 µM; 0.51% of 310,000 active;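 active = activation above the mean of controls blocked by dofetilide plus 5 SD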;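 also: thallium influx through hERG after potassium depolarization seen as dye fluorescence rise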
Target sequence (Q12809 whole entry, looked up): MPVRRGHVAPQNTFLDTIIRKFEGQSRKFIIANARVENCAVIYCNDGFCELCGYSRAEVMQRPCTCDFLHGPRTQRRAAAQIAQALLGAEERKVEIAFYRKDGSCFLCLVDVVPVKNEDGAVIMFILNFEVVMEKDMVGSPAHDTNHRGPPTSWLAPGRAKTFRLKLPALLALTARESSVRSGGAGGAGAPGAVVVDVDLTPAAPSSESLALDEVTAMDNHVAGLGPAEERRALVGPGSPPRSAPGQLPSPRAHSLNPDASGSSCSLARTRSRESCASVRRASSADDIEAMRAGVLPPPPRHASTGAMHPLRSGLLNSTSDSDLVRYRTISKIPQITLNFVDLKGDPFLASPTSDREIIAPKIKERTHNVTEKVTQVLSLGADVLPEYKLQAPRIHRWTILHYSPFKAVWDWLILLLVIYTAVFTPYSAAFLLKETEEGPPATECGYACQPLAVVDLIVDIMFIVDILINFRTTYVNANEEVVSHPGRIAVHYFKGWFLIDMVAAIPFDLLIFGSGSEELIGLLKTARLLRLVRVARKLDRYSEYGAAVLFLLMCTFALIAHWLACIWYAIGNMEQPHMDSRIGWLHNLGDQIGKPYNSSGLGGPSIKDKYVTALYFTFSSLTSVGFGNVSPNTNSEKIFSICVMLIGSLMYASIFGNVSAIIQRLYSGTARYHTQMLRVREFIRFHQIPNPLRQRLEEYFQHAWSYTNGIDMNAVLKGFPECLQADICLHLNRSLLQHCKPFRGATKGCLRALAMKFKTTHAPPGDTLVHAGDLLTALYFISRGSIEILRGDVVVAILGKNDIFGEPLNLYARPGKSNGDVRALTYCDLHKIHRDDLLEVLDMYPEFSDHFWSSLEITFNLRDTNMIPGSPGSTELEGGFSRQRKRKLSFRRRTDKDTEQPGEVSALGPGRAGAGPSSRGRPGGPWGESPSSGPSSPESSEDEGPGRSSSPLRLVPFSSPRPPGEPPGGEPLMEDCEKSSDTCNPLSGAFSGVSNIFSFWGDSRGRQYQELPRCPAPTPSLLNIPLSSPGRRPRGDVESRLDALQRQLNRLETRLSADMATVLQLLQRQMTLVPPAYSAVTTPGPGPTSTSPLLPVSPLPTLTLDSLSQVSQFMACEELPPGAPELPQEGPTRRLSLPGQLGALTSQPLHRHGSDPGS
Cl transport mod: modulators of human KCC2 chloride dependent transport; Q9H2X9; AID 1456; KCC2 cells, thallium flux FluoZin-2 fluorescence; B-score of Tl+ flux slope (higher = more flux/activation; lower = inhibition) at 10 µM; 2.2% of 190,000 active;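 active = thallium flux slope and its plate-corrected score both differing from the plate sample mean at a set confidence after two filtering rounds, in either direction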;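 also: slope of fluorescence scaled to starting intensity during 10 to 20 s after thallium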
KCNQ1 act: potentiates or activates the human KCNQ1 potassium channel. P51787. CHO-K1 KCNQ1, thallium flux FluxOR fluorescence; hits give high values. B-score at 10 µM. 0.35% of 310,000 active. AID 2648;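 active = fluorescence ratio B-score, a plate-corrected score, at least three library SD, with initial intensity B-score within 5 SD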
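Assay system: CHO-K1 cells stably expressing KCNQ1. Medium: assay buffer for compound exposure, DMSO matched across wells. Timing: 37 °C overnight plating, 90-min dark dye load, 20-min compound pretreatment. Signal: kinetic FluxOR fluorescence, 10 s baseline plus 110 s post-stimulus.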
KCNK3 inh conf: human KCNK3 channel inhibition, confirmation assay | AID 651638 | CHO-KCNK3 thallium flux, FluxOR fluorescence; 0% buffer, 100% carvedilol maximal block | 99% of 2,400 active | shares compounds with KCNK3 inh | ratio percent of control, % at 10 µM;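 active = ratio percent of control, averaged over triplicates, above buffer control mean plus 5 SD, cut at about 64% in these data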;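 also: ratio is the fluorescence rise from min to max over baseline after thallium stimulus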
KCNK3 noninduced: activity in cells without induced KCNK3 expression. non-induced KCNK3 parental cells, FluxOR thallium flux; hits give low values. shares compounds with KCNK3 inh. 40% of 2,400 active. AID 651747. thallium flux ratio (lower = more inhibition) at 10 µM;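 active = thallium flux ratio, averaged over three wells, more than 5 SD below the buffer control mean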;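 also: host cells are CHO cells without KCNK3 induction; ratio is peak minus trough fluorescence over baseline then normalized to buffer controls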
* hit, by the source's call; i = inactive; . = no result shown. Only some compounds are listed: those with a hit (about 4.1% of all), similar ones and a draw of the others.

SMILES	KCNK3 inh	KCNQ1 inh	KCNK9 block	hERG protect	Cl transport mod	KCNQ1 act	KCNK3 inh conf	KCNK3 noninduced
OCCn1nc(-c2ccccc2)cc1-c1ccccc1	i	i	i	-6	.	i	.	.
Cc1ccc(C)c(N2CCN(C(c3ccc(N(C)C)cc3)c3nnnn3C(C)(C)C)CC2)c1 (stereo not drawn)	i	i	-8.1*	-11	-0.35	i	122*	0.15*
O=C(CSCC(=O)NCc1ccco1)NCc1ccco1	i	i	i	-1	-0.4	i	.	.
CCN1C(=O)[C@@H]2[C@H](C1=O)[C@@H]1CC(C(=O)OC)=C[C@@H](C(=O)OC)C3C1=C(C(=O)C3(CC)CC)[C@@H]2C (stereo partly drawn)	.	i	i	-7	.	i	.	.
COc1cc(C(=O)NCC(=O)N/N=C/c2ccc(-c3ccc([N+](=O)[O-])cc3)o2)cc(OC)c1OC	-10*	i	i	-14	.	i	95*	i
COc1ccc(Cl)cc1NC(=O)CN(C)CC(=O)Nc1ccccc1-c1ccccc1	-9.7*	i	i	0	0.13	i	99*	i
COc1cccc(OCc2nc(-c3cccc([N+](=O)[O-])c3)no2)c1	-10*	i	i	-7	-0.23	i	99*	i
Cc1c(N2CCCC2)cc2c(c1NC(=O)c1ccccc1Cl)C(C)(C)CC2(C)C	-9.3*	i	i	-9	-1.1	i	114*	0.13*
Cc1nn(C(C)(C)C)c(OC(=O)c2cccs2)c1S(=O)(=O)c1ccccc1	-10*	i	i	-15	-1.4	i	117*	0.15*
COCc1cc(CNC(=O)C2CCC(=O)N(Cc3ccccc3OC)C2)[nH]n1 (stereo not drawn)	i	i	i	-6	.	i	.	.
COc1cccc(CNC(=O)COC(=O)C2CC3CCCC(C2)C3=O)c1 (stereo not drawn)	i	i	i	-14	.	i	.	.
CCCCC(=O)Oc1c(S(=O)(=O)c2ccccc2)c(C)nn1C(C)(C)C	-10*	i	i	-4	.	i	118*	i
CCN1C(=O)N(CC)C(O)(c2ccccc2)C1(O)c1ccccc1 (stereo not drawn)	i	i	i	-2	0.029	i	.	.
COc1ccccc1/C=C(/C(=O)OCC(N)=O)c1ccccc1	i	i	i	-4	0.23	i	.	.
O=C1OC[C@H](Cc2ccc3c(c2)OCO3)/C1=C\c1ccc2c(c1)OCO2	-9.7*	i	i	-11	.	i	133*	i
CCOc1ccccc1NC(=O)COC(=O)c1c(CC)noc1C	i	.	.	.	.	.	.	.
COc1ccc(OC)c(NC(=O)c2ccc(CSc3nnc(C)s3)cc2)c1	-10*	i	i	-10	0.021	i	103*	i
O=c1c2cn[nH]c2nc(SCc2c(F)cccc2F)n1-c1ccc(Cl)cc1	-9.3*	i	i	-22	-0.82	i	129*	0.15*
CC(C)Nc1cc(C(C)(C)C)nc2c(-c3ccccc3)cnn12	-10*	i	i	-13	1.3	i	82*	0.14*
Cc1nc(N2CCN(C(=O)c3cccs3)CC2)c2c3c(sc2n1)CCCC3	-10*	i	i	-11	.	i	92*	i
COc1ccccc1NC(=O)C[n+]1ccccc1C	i	i	i	-4	.	i	.	.
C=CCNC(=S)Nc1sc2c(c1C(=O)OCC)CCN(C(=O)OCC)C2	i	i	i	-9	5.7	i	.	.
Cc1ccc(NC(=O)CN(C)S(=O)(=O)c2ccc3c(c2)n(C)c(=O)c(=O)n3C)cc1	i	i	i	-11	.	i	.	.
CCSc1nc2ccccc2c(=O)n1CCc1ccc(OC)c(OC)c1	-9.4*	i	i	-13	.	i	98*	i
CCOc1ccc(CCNC(=O)COn2nnc3ccc(S(=O)(=O)N4CCOCC4)cc32)cc1OCC	i	i	i	-14	.	i	.	.
Cc1cccc(NC(=O)Cc2nc(-c3c[nH]c(C(=O)N4CCCC4)c3)cs2)c1	i	.	.	.	.	.	.	.
CCCN1Cc2cccc(C(=O)NCCc3cccc(C)c3)c2C1=O	-9.7*	i	i	-10	.	i	110*	0.15*
